ChEMBL document CHEMBL1145994, “CCR2: characterization of the antagonist binding site from a combined receptor modeling/mutagenesis approach” (J Med Chem, 2003)
Activity calls are given as the source filed them. The calls are words filed in the database; no cut-off is given here.

Experiments:
[1] = tested on: T1, C-C chemokine receptor type 2 (Homo sapiens), P41597 [E291Q]; experiment: Binding affinity of compound (10 uM) towards E291Q receptor variant (mutant CCR2 receptor) using radioligand [125I]MCP-1 in HEK 293 cells; Inactive; type: cell-based; conditions: HEK293
T1 sequence (whole entry): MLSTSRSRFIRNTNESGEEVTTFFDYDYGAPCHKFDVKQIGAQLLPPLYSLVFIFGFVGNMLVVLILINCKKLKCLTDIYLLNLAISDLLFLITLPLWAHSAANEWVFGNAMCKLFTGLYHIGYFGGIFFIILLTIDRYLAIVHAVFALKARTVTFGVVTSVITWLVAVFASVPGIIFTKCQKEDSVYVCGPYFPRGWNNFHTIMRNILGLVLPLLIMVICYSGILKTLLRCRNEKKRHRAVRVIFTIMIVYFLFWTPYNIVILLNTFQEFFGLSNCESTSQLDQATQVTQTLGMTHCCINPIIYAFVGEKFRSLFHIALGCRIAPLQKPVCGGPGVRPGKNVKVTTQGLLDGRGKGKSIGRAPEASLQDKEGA
How it was run: (§1)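 Wild-type or point-mutant CCR2 cDNA in pcDNA3.1 transiently transfected into HEK-293T cells at 50–80% confluence, with a co-transfected human G-protein plasmid cocktail. Membranes harvested 48 h later by sonication and differential centrifugation.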

[2] = target: C-C chemokine receptor type 2 (Homo sapiens, UniProt P41597, H121A); experiment: Binding affinity of compound (10 uM) towards H121A receptor variant (mutant CCR2 receptor) using radioligand [125I]MCP-1 in HEK 293 cells; type: cell-based, HEK293
Chain of C-C chemokine receptor type 2 (Homo sapiens, UniProt P41597, H121A) (P41597 whole entry H121A): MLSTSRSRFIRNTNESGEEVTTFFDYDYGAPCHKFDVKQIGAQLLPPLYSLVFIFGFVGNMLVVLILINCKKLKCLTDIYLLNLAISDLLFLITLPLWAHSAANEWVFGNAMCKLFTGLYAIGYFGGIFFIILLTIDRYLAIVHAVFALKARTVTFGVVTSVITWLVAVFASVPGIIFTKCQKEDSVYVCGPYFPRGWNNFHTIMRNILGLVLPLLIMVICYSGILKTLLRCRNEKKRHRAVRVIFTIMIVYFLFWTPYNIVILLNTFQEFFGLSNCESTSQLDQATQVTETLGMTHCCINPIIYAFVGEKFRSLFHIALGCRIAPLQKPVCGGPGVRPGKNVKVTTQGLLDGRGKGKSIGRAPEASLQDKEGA

[3] = target: C-C chemokine receptor type 2 (Homo sapiens, UniProt P41597, H121A/T292A); experiment: Binding affinity of compound (10 uM) towards H121A/T292A receptor variant (double mutant CCR2 receptor) using radioligand [125I]MCP-1 in HEK 293 cells; type: cell-based, HEK293; how it was run: as §1
Chain of C-C chemokine receptor type 2 (Homo sapiens, UniProt P41597, H121A/T292A) (P41597 whole entry H121A/T292A): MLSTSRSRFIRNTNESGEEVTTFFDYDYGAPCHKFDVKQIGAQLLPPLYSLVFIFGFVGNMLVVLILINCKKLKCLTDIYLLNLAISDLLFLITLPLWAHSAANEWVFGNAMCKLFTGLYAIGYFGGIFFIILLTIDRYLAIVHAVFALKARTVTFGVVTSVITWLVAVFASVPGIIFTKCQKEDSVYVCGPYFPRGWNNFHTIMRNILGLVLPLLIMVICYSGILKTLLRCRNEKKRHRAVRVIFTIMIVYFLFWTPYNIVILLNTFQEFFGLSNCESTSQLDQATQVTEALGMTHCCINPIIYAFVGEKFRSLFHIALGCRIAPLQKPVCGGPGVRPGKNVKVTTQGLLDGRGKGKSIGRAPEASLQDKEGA

[4] = target: C-C chemokine receptor type 2 (Homo sapiens, UniProt P41597, H121F); experiment: Binding affinity of compound (10 uM) towards H121F receptor variant (mutant CCR2 receptor) using radioligand [125I]MCP-1 in HEK 293 cells; type: cell-based, HEK293
Chain of C-C chemokine receptor type 2 (Homo sapiens, UniProt P41597, H121F) (P41597 whole entry H121F): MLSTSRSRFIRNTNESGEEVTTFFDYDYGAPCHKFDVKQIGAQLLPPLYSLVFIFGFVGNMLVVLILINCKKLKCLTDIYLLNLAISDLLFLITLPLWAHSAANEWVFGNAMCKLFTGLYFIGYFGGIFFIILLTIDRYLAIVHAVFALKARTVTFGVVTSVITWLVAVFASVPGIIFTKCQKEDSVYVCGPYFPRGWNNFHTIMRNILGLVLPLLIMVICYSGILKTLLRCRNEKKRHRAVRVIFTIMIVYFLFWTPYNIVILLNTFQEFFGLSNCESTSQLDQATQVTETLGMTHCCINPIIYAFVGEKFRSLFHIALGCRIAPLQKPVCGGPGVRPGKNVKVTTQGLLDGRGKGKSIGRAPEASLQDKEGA

[5] = target: C-C chemokine receptor type 2 (Homo sapiens, UniProt P41597, Q288A); experiment: Binding affinity of compound (10 uM) towards Q288A receptor variant (mutant CCR2 receptor) using radioligand [125I]MCP-1 in HEK 293 cells; type: cell-based, HEK293
Chain of C-C chemokine receptor type 2 (Homo sapiens, UniProt P41597, Q288A) (P41597 whole entry Q288A): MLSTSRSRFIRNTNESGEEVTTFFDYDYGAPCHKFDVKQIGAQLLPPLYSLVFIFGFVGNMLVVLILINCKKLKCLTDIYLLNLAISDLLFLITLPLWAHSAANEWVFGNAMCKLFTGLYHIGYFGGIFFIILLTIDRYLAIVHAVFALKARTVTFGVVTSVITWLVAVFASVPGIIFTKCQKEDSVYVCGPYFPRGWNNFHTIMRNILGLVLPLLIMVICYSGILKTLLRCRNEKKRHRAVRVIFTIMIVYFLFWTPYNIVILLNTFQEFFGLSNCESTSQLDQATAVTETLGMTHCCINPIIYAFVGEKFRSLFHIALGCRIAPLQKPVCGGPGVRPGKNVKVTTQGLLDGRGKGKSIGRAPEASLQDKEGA

[6] = target: C-C chemokine receptor type 2 (Homo sapiens, UniProt P41597, T290A); experiment: Binding affinity of compound (10 uM) towards T290A receptor variant (mutant CCR2 receptor) using radioligand [125I]MCP-1 in HEK 293 cells; type: cell-based, HEK293
Chain of C-C chemokine receptor type 2 (Homo sapiens, UniProt P41597, T290A) (P41597 whole entry T290A): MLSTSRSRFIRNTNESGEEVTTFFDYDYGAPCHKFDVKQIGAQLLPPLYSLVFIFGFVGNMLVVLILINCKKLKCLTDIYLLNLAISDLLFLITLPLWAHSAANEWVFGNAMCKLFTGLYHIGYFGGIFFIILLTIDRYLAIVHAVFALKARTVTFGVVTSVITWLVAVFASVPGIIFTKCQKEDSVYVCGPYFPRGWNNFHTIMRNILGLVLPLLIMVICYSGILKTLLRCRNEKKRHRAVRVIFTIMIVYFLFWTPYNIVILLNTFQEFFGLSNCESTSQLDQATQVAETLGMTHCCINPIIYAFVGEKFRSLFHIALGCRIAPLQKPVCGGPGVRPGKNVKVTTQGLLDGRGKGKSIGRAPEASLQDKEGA
How it was run: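 HEK 293 cells transiently transfected with point-mutated human CCR2 (lipofectAMINE Plus, with a human G-protein plasmid cocktail). Membranes were harvested 48 h later in HEPES pH 7/sucrose/EDTA with protease inhibitors.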

[7] = target: C-C chemokine receptor type 2 (Homo sapiens, UniProt P41597, T292A); experiment: Binding affinity of compound (10 uM) towards T292A receptor variant (mutant CCR2 receptor) using radioligand [125I]MCP-1 in HEK 293 cells; type: cell-based, HEK293
Chain of C-C chemokine receptor type 2 (Homo sapiens, UniProt P41597, T292A) (P41597 whole entry T292A): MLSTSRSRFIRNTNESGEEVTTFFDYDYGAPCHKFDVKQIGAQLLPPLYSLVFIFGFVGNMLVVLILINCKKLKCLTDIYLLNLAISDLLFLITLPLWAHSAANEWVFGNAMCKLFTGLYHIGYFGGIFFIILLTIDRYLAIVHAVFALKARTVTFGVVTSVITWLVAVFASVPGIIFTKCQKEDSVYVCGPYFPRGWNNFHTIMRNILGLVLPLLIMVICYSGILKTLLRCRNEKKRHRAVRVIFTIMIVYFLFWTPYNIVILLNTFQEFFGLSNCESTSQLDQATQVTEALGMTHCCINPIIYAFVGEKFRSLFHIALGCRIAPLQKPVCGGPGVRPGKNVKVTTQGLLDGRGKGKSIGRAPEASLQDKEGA

[8] = target: T2, C-C chemokine receptor type 2 (Homo sapiens, UniProt P41597); experiment: Binding affinity of compound (10 uM) towards […] receptor variant (mutant CCR2 receptor) using radioligand [125I]MCP-1 in HEK 293 cells; type: cell-based, HEK293; how it was run: as §1
Target sequence in this assay (P41597 whole entry, looked up, change not shown): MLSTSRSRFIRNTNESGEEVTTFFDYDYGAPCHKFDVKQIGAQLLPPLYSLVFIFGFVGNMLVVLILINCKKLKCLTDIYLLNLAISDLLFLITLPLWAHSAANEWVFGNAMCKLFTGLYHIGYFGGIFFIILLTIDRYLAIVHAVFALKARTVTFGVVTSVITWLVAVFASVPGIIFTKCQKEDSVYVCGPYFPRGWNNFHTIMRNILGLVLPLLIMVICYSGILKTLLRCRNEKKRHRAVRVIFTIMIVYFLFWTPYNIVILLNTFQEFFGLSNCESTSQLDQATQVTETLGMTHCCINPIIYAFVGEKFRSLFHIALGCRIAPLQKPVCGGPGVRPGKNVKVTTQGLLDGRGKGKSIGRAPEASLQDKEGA

[9] = target: T2, C-C chemokine receptor type 2; experiment: Inhibition of chemotaxis by C-C chemokine receptor type 2 antagonist in human monocytes was measured in the presence 1 nM MCP-1; type: functional, cell-based
How it was run: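 Human monocyte chemotaxis driven by 1 nM MCP-1 as agonist. Antagonist added from a 10 mM DMSO stock, final 10 nM to 10 μM; vehicle control included. Values reported as pKb.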
Target sequence in this assay (P41597 whole entry, looked up): as the sequence (P41597 whole entry, looked up, change not shown) above

[10] = target: C-C chemokine receptor type 2 (Homo sapiens, UniProt P41597, D284A); experiment: Binding affinity of compound (10 uM) towards D284A receptor variant (mutant CCR2 receptor) using radioligand [125I]MCP-1 in HEK 293 cells; type: cell-based, HEK293
Chain of C-C chemokine receptor type 2 (Homo sapiens, UniProt P41597, D284A) (P41597 whole entry D284A): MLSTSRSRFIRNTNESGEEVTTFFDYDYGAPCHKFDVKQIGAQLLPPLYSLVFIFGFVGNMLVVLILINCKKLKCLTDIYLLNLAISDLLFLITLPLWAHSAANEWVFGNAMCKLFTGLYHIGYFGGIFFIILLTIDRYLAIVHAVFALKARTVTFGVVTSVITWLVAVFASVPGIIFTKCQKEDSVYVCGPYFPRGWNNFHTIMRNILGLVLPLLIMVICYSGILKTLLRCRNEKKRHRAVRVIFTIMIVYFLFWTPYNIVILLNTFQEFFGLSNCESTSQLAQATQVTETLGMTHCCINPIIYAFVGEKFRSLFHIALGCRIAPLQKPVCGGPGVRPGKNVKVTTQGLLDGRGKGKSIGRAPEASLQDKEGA

[11] = target: T2, C-C chemokine receptor type 2; experiment: Binding affinity of compound (10 uM) towards WT receptor variant (mutant C-C chemokine receptor type 2) using radioligand [125I]MCP-1 in HEK 293 cells; type: cell-based; conditions: hek293
Target sequence in this assay (P41597 whole entry, looked up, change not shown): as the sequence (P41597 whole entry, looked up, change not shown) above

[12] = target: C-C chemokine receptor type 2 (Homo sapiens, UniProt P41597, Y49F); experiment: Binding affinity of compound (10 uM) towards Y49F receptor variant (mutant CCR2 receptor) using radioligand [125I]MCP-1 in HEK 293 cells; type: cell-based, HEK293
Chain of C-C chemokine receptor type 2 (Homo sapiens, UniProt P41597, Y49F) (P41597 whole entry Y49F): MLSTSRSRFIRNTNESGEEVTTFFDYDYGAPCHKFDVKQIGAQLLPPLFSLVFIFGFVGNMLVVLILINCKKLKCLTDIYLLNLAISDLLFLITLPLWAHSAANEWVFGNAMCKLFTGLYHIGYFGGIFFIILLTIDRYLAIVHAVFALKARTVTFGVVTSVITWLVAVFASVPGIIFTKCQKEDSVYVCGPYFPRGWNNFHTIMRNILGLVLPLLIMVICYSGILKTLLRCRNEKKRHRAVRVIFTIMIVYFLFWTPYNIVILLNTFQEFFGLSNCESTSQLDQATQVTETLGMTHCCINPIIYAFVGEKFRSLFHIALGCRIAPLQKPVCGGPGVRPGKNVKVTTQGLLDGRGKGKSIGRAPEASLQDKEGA

[13] = target: T2, C-C chemokine receptor type 2; conditions: HEK293
Target sequence in this assay (P41597 whole entry, looked up): as the sequence (P41597 whole entry, looked up, change not shown) above

[14] = tested on: T1, C-C chemokine receptor type 2 (Homo sapiens), P41597 [E291Q]; conditions: HEK293
[15] = target: T2, C-C chemokine receptor type 2; conditions: HEK293; remark: listed apart in the source
Target sequence in this assay (P41597 whole entry, looked up): as the sequence (P41597 whole entry, looked up, change not shown) above

[16] = target: C-C chemokine receptor type 2 (Homo sapiens, UniProt P41597, E291Q); experiment: Binding affinity of compound (10 uM) towards E291Q receptor variant (mutant CCR2 receptor) using radioligand [125I]MCP-1 in HEK 293 cells; type: cell-based, HEK293; how it was run: as §1
[17] = target: T2, C-C chemokine receptor type 2; experiment: Binding displacement of [125I]MCP-1 (0.14 nM) was measured on CHO cell membranes expressing human CCR2 (C-C chemokine receptor type 2)
Target sequence in this assay (P41597 whole entry): as the sequence (P41597 whole entry, looked up, change not shown) above

[18] = target: T2, C-C chemokine receptor type 2; experiment: Binding affinity of compound (10 uM) towards Y210A-292A receptor variant (double mutant CCR2 receptor) using radioligand [125I]MCP-1 in HEK 293 cells; Inactive; type: cell-based; conditions: HEK293; how it was run: as §1
Target sequence in this assay (P41597 whole entry, looked up): as the sequence (P41597 whole entry, looked up, change not shown) above

[19] = target: T2, C-C chemokine receptor type 2; experiment: Inhibitory activity against C-C chemokine receptor type 2 (antagonist activity); type: functional
Target sequence in this assay (P41597 whole entry): as the sequence (P41597 whole entry, looked up, change not shown) above

SMILES | Log Ki [1] | Ki [2] [nM] | Ki [3] [nM] | Ki [4] [nM] | Ki [5] [nM] | Ki [6] [nM] | Ki [7] [nM] | Ki [8] [nM] | pKb [9] | Ki [10] [nM] | Log Ki [11] | Ki [12] [nM] | Log Ki [13] | Log Ki [14] | Log Ki [15] | Ki [16] [nM] | Ki [17] [nM] | Log Ki [18] | IC50 [19] [nM]
O=C(/C=C/c1ccc(Cl)c(Cl)c1)NCCCCCN1CCC(c2c[nH]c3ccc(O)cc23)CC1 | inactive | 2510 | 2090 | 166 | 170 | 129 | 724 | 562 | 7.71 | 229 | -7 | 16.6 |  |  |  |  |  |  | 
Cc1ccc2c(c1)C1(CCN(CCc3nc(-c4ccccc4)oc3C)CC1)OC(=O)N2 |  |  |  |  |  |  |  |  | 7.57 |  |  |  | inactive | inactive | inactive |  |  |  | 
Cc1ccc(-c2ccc3c(c2)C=C(C(=O)Nc2ccc(C[N+](C)(C)C4CCOCC4)cc2)CCC3)cc1.[Cl-] |  | 17.8 | 182 | 2.63 | 9.77 | 21.4 | 28.8 | 105 | 9.53 | 12.6 | -8.16 | 27.5 |  |  |  | 148 | 4.17 |  | 
Cc1ccc(CN2CC[C@@H](NC(=O)CNC(=O)c3cccc(C(F)(F)F)c3)C2)c(C)c1 | inactive | 2570 |  | 661 | 316 |  | 7760 | 1820 | 6.4 | 724 | -6.47 | 316 |  |  |  |  | 288 | inactive | 54
Cc1ccc(-c2ccc3c(c2)C=C(C(=O)Nc2ccc(CN(C)C4CCOCC4)cc2)CCC3)cc1 |  | 302 | 4790 | 24 | 229 | 105 | 759 | 2570 | 8.63 | 589 | -7.16 | 151 |  |  |  | 2040 | 28.8 | inactive | 
